Results as given in ChEMBL document CHEMBL1125679, “Novel caffeic acid derivatives: extremely potent inhibitors of 12-lipoxygenase” (J Med Chem, 1991).
pIC50: −log10 of the molar value.

What was measured:
[1] = target: T1, Polyunsaturated fatty acid lipoxygenase ALOX15B (Rattus norvegicus, UniProt Q8K4F2); assay: Inhibitory activity against 15-lipoxygenase in rat polymorphonuclear leukocytes; format: cell-based
T1 sequence (Q8K4F2 whole entry): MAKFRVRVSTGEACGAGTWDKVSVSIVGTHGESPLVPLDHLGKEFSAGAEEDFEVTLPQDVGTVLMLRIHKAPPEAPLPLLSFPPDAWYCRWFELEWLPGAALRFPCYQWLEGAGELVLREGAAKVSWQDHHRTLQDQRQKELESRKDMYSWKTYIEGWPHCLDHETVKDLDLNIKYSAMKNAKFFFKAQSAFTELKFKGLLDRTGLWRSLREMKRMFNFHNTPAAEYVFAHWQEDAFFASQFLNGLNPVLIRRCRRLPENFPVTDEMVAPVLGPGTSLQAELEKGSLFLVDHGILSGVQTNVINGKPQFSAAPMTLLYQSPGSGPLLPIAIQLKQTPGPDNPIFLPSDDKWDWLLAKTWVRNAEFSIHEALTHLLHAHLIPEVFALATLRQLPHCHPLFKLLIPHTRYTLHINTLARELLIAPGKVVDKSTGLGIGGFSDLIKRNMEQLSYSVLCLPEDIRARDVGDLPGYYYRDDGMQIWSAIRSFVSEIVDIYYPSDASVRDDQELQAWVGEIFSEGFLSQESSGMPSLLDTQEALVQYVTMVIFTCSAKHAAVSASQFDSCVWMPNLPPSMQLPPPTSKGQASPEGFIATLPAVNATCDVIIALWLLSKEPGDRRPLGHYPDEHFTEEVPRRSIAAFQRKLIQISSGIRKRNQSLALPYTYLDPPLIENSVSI
Procedure, shortened: (§1)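 Heparinized rat blood; PMNLs isolated by Ficoll/Hypaque gradient and hypotonic hemolysis, washed thrice in Hanks' solution, resuspended at 2 × 10^7 cells/mL in 1/15 M phosphate buffer pH 8.2 (>94% neutrophils, <1% platelets). Cells sonicated at 4 °C, given 1 mM CaCl2, incubated with [14C]arachidonic acid (0.2 µCi) 20 min at 37 °C; stopped by HCl acidification to pH 3.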

12-lipoxygenase = 12-lipoxygenase (Rattus norvegicus, UniProt F1LQ70); assay: Inhibitory activity against 12-lipoxygenase in rat platelet rich plasma; format: cell-free
Sequence of 12-lipoxygenase (F1LQ70 whole entry, looked up): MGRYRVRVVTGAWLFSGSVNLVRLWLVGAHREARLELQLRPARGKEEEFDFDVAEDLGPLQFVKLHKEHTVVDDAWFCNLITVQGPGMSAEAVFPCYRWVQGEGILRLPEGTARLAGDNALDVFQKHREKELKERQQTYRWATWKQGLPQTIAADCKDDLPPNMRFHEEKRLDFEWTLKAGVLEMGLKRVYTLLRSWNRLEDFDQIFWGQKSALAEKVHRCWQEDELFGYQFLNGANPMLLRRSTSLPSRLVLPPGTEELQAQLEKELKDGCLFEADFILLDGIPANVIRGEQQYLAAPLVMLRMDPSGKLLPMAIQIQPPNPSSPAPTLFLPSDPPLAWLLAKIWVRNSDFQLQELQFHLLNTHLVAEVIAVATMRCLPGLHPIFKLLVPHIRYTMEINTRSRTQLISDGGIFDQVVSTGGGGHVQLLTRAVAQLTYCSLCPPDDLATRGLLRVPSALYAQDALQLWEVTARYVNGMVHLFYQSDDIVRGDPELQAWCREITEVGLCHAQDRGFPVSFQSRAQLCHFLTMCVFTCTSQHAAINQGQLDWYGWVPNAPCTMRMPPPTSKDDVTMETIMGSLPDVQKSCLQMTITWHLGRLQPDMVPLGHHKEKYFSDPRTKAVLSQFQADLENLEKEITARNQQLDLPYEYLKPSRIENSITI

[2] = target: T2, Polyunsaturated fatty acid 5-lipoxygenase (Rattus norvegicus, UniProt P12527); assay: Inhibitory activity against 5-lipoxygenase in rat polymorphonuclear leukocytes; format: cell-based; procedure, shortened: as §1
T2 sequence (P12527 whole entry): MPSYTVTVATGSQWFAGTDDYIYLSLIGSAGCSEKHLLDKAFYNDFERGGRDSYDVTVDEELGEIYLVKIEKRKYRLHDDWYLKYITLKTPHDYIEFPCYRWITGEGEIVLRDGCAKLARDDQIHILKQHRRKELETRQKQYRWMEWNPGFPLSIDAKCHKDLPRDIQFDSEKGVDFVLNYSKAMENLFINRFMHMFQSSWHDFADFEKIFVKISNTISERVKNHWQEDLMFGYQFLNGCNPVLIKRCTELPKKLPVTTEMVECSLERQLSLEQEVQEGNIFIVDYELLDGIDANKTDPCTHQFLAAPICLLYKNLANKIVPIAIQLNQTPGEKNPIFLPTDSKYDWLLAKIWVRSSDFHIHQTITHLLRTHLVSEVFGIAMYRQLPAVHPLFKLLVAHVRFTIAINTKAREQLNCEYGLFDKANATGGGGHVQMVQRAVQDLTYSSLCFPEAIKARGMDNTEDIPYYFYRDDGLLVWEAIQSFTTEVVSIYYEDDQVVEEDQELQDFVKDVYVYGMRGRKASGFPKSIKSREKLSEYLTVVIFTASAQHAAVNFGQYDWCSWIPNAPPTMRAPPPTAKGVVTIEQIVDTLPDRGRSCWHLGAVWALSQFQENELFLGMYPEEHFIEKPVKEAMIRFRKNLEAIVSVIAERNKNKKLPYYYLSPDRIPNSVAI

Structure (SMILES)	pIC50 [1]	pIC50 (12-lipoxygenase)	pIC50 [2]
COc1ccccc1CCOC(=O)/C(C#N)=C/c1ccc(O)c(O)c1	5.79	7.19	6.85
O=c1cc(-c2ccccc2)oc2cc(O)c(O)c(O)c12 [BAICALEIN]	6.59	7.82	
N#C/C(=C\c1ccc(O)c(O)c1)C(=O)OCCc1ccccc1	6.37	7.29	6.80
N#C/C(=C\c1ccc(O)c(O)c1)C(=O)OC/C=C/c1ccccc1	5.48	7.20	5.72

More lines, now with the values ahead:

pIC50 [1]	pIC50 (12-lipoxygenase)	pIC50 [2]	Structure (SMILES)
6.30	7.89	7.05	N#C/C(=C\c1ccc(O)c(O)c1)C(=O)OCCc1cccs1
5.85	7.28	6.80	N#C/C(=C\c1ccc(O)c(O)c1)C(=O)OCCCc1ccccc1
5.41	6.33	< 5.00	N#C/C(=C\c1ccc(O)c(O)c1)C(=O)OCCCc1cccnc1
6.48	7.48	< 5.00	CCOC(=O)/C(C#N)=C/c1ccc(O)c(O)c1
< 5.00	6.74	< 5.00	N#C/C(=C\c1ccc(O)c(O)c1)C(=O)OCCCCCCCCn1ccnc1
5.44	6.33	6.66	N#C/C(=C\c1ccc(O)c(O)c1)C(=O)OCCCCc1ccccc1
